# Reference: ChEMBL document CHEMBL1123408, “Influence of alkyl-chain fluorination on the action of mammary tumor inhibiting 2,3-bis(hydroxyphenyl)butanes and 2,3-bis(hydroxyphenyl)but-2-enes” (1986)
# Columns and labels:
# [1] = biological target: T1, Estrogen receptor (Mus musculus) (UniProt O08537+P19785); test: Uterotrophic effect in BD2F mice bearing transplantable hormone dependent MXT at 8 mg dose; assay type: functional, tissue-based; conditions: Uterus
# How it was run: (§1)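 MXT-bearing female BD2F1 mice (10 per group) dosed sc in olive oil three times weekly for 6 weeks from the day after tumor transplantation. Uteri excised at sacrifice and dry weight determined; values given as mean ± SD.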
# [2] = biological target: T1, Estrogen receptor (Mus musculus); test: (§2) Uterotrophic effect in mice at 0 ug dose; assay type: functional, tissue-based; parameters: unit not given here; conditions: Uterus
# How it was run: (§3)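 Immature female NMRI mice, 20 days old, 10 per group, given daily sc injections of 0.1 mL olive oil solution for 3 days. Uteri removed 24 h after the last dose, fixed in Bouin's solution, washed, dried and weighed. Antiestrogenic testing measured inhibition of estrone-stimulated uterine growth.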
# [3] = biological target: T1, Estrogen receptor (Mus musculus); test: Uterotrophic effect in BD2F mice bearing transplantable hormone dependent MXT at 1.33 mg dose; assay type: functional, tissue-based; conditions: Uterus; how it was run: as §1
# [4] = biological target: T1, Estrogen receptor (Mus musculus); test: (§4) Uterotrophic effect in mice at 1 ug dose; assay type: functional, tissue-based; parameters: unit not given here; conditions: Uterus; how it was run: as §3
# [5] = biological target: T1, Estrogen receptor (Mus musculus); test: (§5) Uterotrophic effect in mice at 10 ug dose; assay type: functional, tissue-based; parameters: unit not given here; conditions: Uterus; how it was run: as §3
# [6] = biological target: T1, Estrogen receptor (Mus musculus); test: (§6) Uterotrophic effect in mice at 0.1 ug dose; assay type: functional, tissue-based; parameters: unit not given here; conditions: Uterus; how it was run: as §3
# [7] = biological target: T1, Estrogen receptor (Mus musculus); test: Uterotrophic effect in BD2F mice bearing transplantable hormone dependent MXT at 4 mg dose; assay type: functional, tissue-based; conditions: Uterus; how it was run: as §1
# Mus musculus [8] = organism: Mus musculus; test: Relative average tumor wet weight in treated compared to untreated mice at 1.33 mg dose; assay type: functional
# How it was run: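 MXT mammary tumor pieces of 1-2 mm³ from syngeneic donors were implanted sc by trocar into female BD2F₁ mice aged 8-10 weeks (20.0 ± 1.7 g), groups of 10. From the next day, compound in olive oil was given sc three times weekly for 6 weeks. Tumor wet weight was measured at the end and expressed as % T/C.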
# Mus musculus [9] = organism: Mus musculus; test: Relative average tumor wet weight in treated compared to untreated mice at 4 mg dose; assay type: functional
# How it was run: (§7)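 Syngeneic female BD2F1 mice (8–10 weeks) received sc trocar implants of 1–2-mm³ MXT tumor pieces, 10 per group. Treatment began the next day: sc doses in olive oil (solution or suspension), three times weekly for 6 weeks. Tamoxifen-treated control group included. Tumor wet weight measured at sacrifice; expressed as % T/C versus untreated controls.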
# Mus musculus [10] = organism: Mus musculus; test: Relative average tumor wet weight in treated compared to untreated mice at 8 mg dose; assay type: functional; how it was run: as §7
# [11] = biological target: T1, Estrogen receptor (Mus musculus); test: (§8) Uterotrophic effect in mice at 100 ug dose; assay type: functional, tissue-based; conditions: Uterus; how it was run: as §3
# [12] = biological target: T1, Estrogen receptor (Mus musculus); test: as §4; assay type: functional, tissue-based; conditions: Uterus; how it was run: as §3
# [13] = biological target: T1, Estrogen receptor (Mus musculus); test: as §6; assay type: functional, tissue-based; conditions: Uterus; how it was run: as §3
# [14] = biological target: T1, Estrogen receptor (Mus musculus); test: as §8; assay type: functional, tissue-based; parameters: unit not given here; conditions: Uterus; how it was run: as §3
# [15] = biological target: T1, Estrogen receptor (Mus musculus); test: Uterotrophic effect in mice at 1000 ug dose; assay type: functional, tissue-based; parameters: unit not given here; conditions: Uterus; how it was run: as §3
# [16] = biological target: T1, Estrogen receptor (Mus musculus); test: as §2; assay type: functional, tissue-based; parameters: unit not given here; conditions: Uterus; how it was run: as §3; remark: listed apart in the source
# [17] = biological target: T1, Estrogen receptor (Mus musculus); test: as §5; assay type: functional, tissue-based; conditions: Uterus; how it was run: as §3
# [18] = biological target: T1, Estrogen receptor (Mus musculus); test: Uterotrophic effect in mice at 25 ug dose; assay type: functional, tissue-based; parameters: unit not given here; conditions: Uterus; how it was run: as §3
# [19] = biological target: T1, Estrogen receptor (Mus musculus); test: Uterotrophic effect in BD2F mice bearing transplantable hormone dependent MXT at 20 mg dose; assay type: functional, tissue-based; conditions: Uterus; how it was run: as §1
# [20] = biological target: T1, Estrogen receptor (Mus musculus); test: Anti-uterotrophic effect in mice at 100 ug dose; assay type: functional
# How it was run: (§9)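 Immature female NMRI mice, 20 days old (14.5 ± 1.2 g), randomized into groups of 10. Each received a daily sc injection of compound in 0.1 mL olive oil for 3 days, given together with estrone. Uteri were taken 24 h after the last injection, fixed in Bouin's solution, washed, dried and weighed. The read-out was inhibition of estrone-stimulated uterine growth.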
# [21] = biological target: T1, Estrogen receptor (Mus musculus); test: Anti-uterotrophic effect in mice at 10 ug dose; assay type: functional; how it was run: as §9
# [22] = biological target: T1, Estrogen receptor (Mus musculus); test: Anti-uterotrophic effect in mice at 1 ug dose; assay type: functional; how it was run: as §9
# [23] = biological target: T1, Estrogen receptor (Mus musculus); test: Anti-uterotrophic effect in mice at 25 ug dose; assay type: functional; how it was run: as §9
# Mus musculus [24] = organism: Mus musculus; test: Relative average tumor wet weight in treated compared to untreated mice at 20 mg dose; assay type: functional; how it was run: as §7
# Rattus norvegicus [25] = test: Percent change in body weight in DMBA-Induced Hormone-Dependent Mammary Carcinoma rats at 2 mg/kg dose; assay type: functional
# Rattus norvegicus [26] = test: Percent change in body weight in DMBA-Induced Hormone-Dependent Mammary Carcinoma rats at 5 mg/kg dose; assay type: functional
# Rattus norvegicus [27] = test: Percent change in total tumor area in DMBA-Induced Hormone-Dependent Mammary Carcinoma rats at 2 mg/kg dose; assay type: functional
# Rattus norvegicus [28] = test: Percent progression in DMBA-Induced Hormone-Dependent Mammary Carcinoma model in rats at 5 mg/kg dose; assay type: functional
# Rattus norvegicus [29] = test: Initial in tumor number in DMBA-Induced Hormone-Dependent Mammary Carcinoma in rats at 2 mg/kg dose; assay type: functional
# Rattus norvegicus [30] = test: Final tumor number in DMBA-Induced Hormone-Dependent Mammary Carcinoma in rats at 2 mg/kg dose; assay type: functional
# Rattus norvegicus [31] = test: Final tumor number in DMBA-Induced Hormone-Dependent Mammary Carcinoma in rats at 5 mg/kg dose; assay type: functional
# Rattus norvegicus [32] = test: Initial tumor number in DMBA-Induced Hormone-Dependent Mammary Carcinoma in rats at 5 mg/kg dose; assay type: functional
# Rattus norvegicus [33] = test: Percent unchanged tumors in DMBA-Induced Hormone-Dependent Mammary Carcinoma in rats at 2 mg/kg dose; assay type: functional
# Rattus norvegicus [34] = test: Percent unchanged tumors in DMBA-Induced Hormone-Dependent Mammary Carcinoma in rats at 5 mg/kg dose; assay type: functional
# Rattus norvegicus [35] = test: Percent partial remission in DMBA-Induced Hormone-Dependent Mammary Carcinoma in rats at 2 mg/kg dose; assay type: functional
# Rattus norvegicus [36] = test: Percent partial remission in DMBA-Induced Hormone-Dependent Mammary Carcinoma in rats at 5 mg/kg dose; assay type: functional
# Rattus norvegicus [37] = test: Percent progression in DMBA-Induced Hormone-Dependent Mammary Carcinoma in rats at 2 mg/kg dose; assay type: functional
# Rattus norvegicus [38] = test: Percent complete remission in DMBA-Induced Hormone-Dependent Mammary Carcinoma in rats at 2 mg/kg dose; assay type: functional
# Rattus norvegicus [39] = test: Percent complete remission in DMBA-Induced Hormone-Dependent Mammary Carcinoma in rats at 5 mg/kg dose; assay type: functional
# Rattus norvegicus [40] = test: Percent change in total tumor area in DMBA-Induced Hormone-Dependent Mammary Carcinoma rats at 5 mg/kg dose; assay type: functional
# T1 sequence (O08537 whole entry, looked up): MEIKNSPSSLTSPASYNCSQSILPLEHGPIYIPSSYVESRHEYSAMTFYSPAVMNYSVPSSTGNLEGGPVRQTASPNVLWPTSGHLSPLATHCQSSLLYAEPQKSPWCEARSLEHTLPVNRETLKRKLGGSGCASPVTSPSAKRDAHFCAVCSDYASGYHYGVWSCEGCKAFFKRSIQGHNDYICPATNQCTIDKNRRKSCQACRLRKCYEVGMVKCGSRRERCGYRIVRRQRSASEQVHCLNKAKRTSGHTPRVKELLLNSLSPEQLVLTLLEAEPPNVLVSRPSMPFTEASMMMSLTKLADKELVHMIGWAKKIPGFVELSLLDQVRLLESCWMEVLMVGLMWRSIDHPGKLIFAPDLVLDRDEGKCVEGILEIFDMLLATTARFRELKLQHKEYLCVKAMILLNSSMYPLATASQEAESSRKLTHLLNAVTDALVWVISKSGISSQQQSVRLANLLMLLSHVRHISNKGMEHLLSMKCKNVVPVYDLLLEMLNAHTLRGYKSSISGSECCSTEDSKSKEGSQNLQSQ
# T1 sequence (P19785 whole entry, looked up): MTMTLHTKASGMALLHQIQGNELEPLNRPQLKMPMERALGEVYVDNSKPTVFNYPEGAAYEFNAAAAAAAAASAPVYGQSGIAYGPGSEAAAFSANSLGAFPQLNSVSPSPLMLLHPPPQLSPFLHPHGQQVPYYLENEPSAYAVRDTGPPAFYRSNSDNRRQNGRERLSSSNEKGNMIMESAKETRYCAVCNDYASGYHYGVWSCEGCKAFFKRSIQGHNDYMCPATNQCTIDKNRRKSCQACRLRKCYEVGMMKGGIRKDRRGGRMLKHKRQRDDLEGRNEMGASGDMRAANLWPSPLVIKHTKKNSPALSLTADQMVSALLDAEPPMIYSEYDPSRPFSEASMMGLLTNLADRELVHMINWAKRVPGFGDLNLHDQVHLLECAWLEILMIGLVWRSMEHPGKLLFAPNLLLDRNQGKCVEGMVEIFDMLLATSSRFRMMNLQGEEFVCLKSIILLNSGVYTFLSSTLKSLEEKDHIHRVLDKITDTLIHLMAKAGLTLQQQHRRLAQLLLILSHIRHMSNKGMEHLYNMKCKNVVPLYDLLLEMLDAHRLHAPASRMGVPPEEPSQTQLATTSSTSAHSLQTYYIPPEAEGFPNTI
compound,measurement,setting,value
Oc1ccc(/C(=C(/c2ccc(O)cc2)C(F)(F)F)C(F)(F)F)cc1,Effect,[1],169
same,Effect,[2],13.7
same,Effect,[3],182
same,Effect,[4],52.6
same,Effect,[5],38.2
same,Effect,[6],56.4
same,Effect,[7],179
same,TC,Mus musculus [8],10.4%
same,TC,Mus musculus [9],5.5%
same,TC,Mus musculus [10],5.2%
Oc1cccc([C@H]([C@H](c2cccc(O)c2)C(F)(F)F)C(F)(F)F)c1,Effect,[11],36.7
same,Effect,[2],10.8
same,Effect,[12],31.4
same,Effect,[13],10.1
same,Effect,[4],15.4
same,Effect,[5],19.8
same,Effect,[14],34.8
same,Effect,[15],36
same,Effect,[16],13.3
same,Effect,[6],10.1
same,Effect,[17],32
same,Effect,[18],28.8
same,Effect,[19],90.1
same,inhibition,[20],18%
same,inhibition,[21],34.5%
same,inhibition,[22],36.6%
same,inhibition,[23],45.5%
same,Effect,[7],84
same,TC,Mus musculus [24],10.9%
same,TC,Mus musculus [9],23.9%
same,Change in weight,Rattus norvegicus [25],-1.1%
same,Change in weight,Rattus norvegicus [26],-0.4%
same,Change in tumor area %,Rattus norvegicus [27],165%
same,Change in weight,Rattus norvegicus [28],38%
same,No. of tumors,Rattus norvegicus [29],21
same,No. of tumors,Rattus norvegicus [30],19
same,No. of tumors,Rattus norvegicus [31],11
same,No. of tumors,Rattus norvegicus [32],23
same,Tumors,Rattus norvegicus [33],28%
same,Tumors,Rattus norvegicus [34],29%
same,Tumors,Rattus norvegicus [35],10%
same,Tumors,Rattus norvegicus [36],12%
same,Tumors,Rattus norvegicus [37],47%
same,Tumors,Rattus norvegicus [38],15%
same,Tumors,Rattus norvegicus [39],21%
same,Change in tumor area %,Rattus norvegicus [40],166%
